One assay addresses CYP261D1 (P450-PE36). In words: absorbance spectral titration. Format: binding, Moritella sp. PE36. Particulars: 0.1 M Na-Hepes pH 7.4, 0.5 mM EDTA, 25 °C, ambient pressure. Put shortly:
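Recombinant His-tagged enzyme was expressed with […] and 0.5 mM IPTG for 48 h at 30 °C, then Ni-NTA purified. (+) and (−) forms were separated on cation-exchange and DEAE resins and dialyzed into Hepes/glycerol/KCl/TCEP. Titration spectra were taken in a stirred, thermostated cell and analysed by PCA/SVD against high-spin, low-spin and P420 standards. Spin-state changes were fitted to the tight-binding (square-root) equation.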

The target in a further assay is T1, CYP261C1 (P450-SS9) (Photobacterium profundum, UniProt Q6LGK6).
T1 sequence (Q6LGK6 1-480): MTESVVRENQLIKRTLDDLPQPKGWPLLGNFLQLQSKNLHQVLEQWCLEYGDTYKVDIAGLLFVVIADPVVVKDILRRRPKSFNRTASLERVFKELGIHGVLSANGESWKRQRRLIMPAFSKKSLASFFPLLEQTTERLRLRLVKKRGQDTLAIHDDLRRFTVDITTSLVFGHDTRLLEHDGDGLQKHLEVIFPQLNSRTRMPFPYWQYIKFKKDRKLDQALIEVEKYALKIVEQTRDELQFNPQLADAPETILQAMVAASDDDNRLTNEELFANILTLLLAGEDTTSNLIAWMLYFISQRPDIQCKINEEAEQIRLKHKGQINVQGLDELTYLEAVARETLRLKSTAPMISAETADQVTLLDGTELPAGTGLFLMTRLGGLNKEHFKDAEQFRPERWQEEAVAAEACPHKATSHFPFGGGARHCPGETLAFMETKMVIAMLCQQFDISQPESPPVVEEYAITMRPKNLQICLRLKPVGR
In words: absorbance spectral titration. Particulars: μM. The class given is binding. An outline of the steps: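 Recombinant CYP261C1 expressed in E. coli TOPP3, Ni-NTA purified, then separated into (+) and (−) forms on cation/anion exchange. Fatty-acid titrations tracked by absorbance spectra at 25 °C in 0.1 M Na-Hepes pH 7.4 with 0.5 mM EDTA. Spectral series underwent PCA, with least-squares fitting to high-spin, low-spin and P420 standards. Kd came from the tight-binding (square-root) equation.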

Here are results for two compounds from paper PMC3900297 (Biotechnology and applied biochemistry, 2013).

Several values for one entry are separate records, joined by “and”; a condition that tells them apart may be missing. Identical values can stand only once. Like-named read-outs stand apart in the source and are kept apart here.

Turning to `CCCCC/C=C\C/C=C\C/C=C\C/C=C\CCCC(=O)O` [Arachidonic acid], the Kd at CYP261D1 (P450-PE36) (read-out: Arachidonic acid / KD, (+) conformer) was 3.1 ± 0.6 µM; at CYP261D1 (P450-PE36) (read-out: Arachidonic acid / KD, (−) conformer), 8.9 ± 2.2 µM; at CYP261C1 (P450-SS9) (Arachidonic acid / KD), 9.7 µM and 10.4 µM.

As to `CCCCCCCCCCCCCC(=O)O` [Myristic acid], the Kd was 2.4 ± 0.7 µM at CYP261D1 (P450-PE36) (read-out: Myristic acid / KD, (+) conformer); 3 ± 1 µM at CYP261D1 (P450-PE36) (read-out: Myristic acid / KD, (−) conformer); 8.1 µM and 3.6 µM on CYP261C1 (P450-SS9) (Myristic acid / KD).
